From ChEMBL document CHEMBL1142632, “A new bioactive sesterterpene and antiplasmodial alkaloids from the marine sponge hyrtios cf. erecta” (J Nat Prod, 2000)
≈ marks a conversion by molar mass, not a printed value. Calls of active or inactive are those of the source. The rule behind the calls is not given here.

How the values were obtained:
[1] = tested on: Escherichia coli; experiment: Antibacterial activity against Escherichia coli at 50 ug by agar diffusion assay; format: functional; conditions: read-out: IZ
Summary of the method: (§1)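 Agar diffusion: crude extracts and pure compounds applied at 50 µg per disk; growth inhibition read as zone diameter (mm).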

[2] = tested on: Priestia megaterium; experiment: Antibacterial activity against Bacillus megaterium at 50 ug by agar diffusion assay; format: functional; conditions: read-out: IZ; summary of the method: as §1
[3] = Cytotoxicity against rat L6 cells; format: cell-based; conditions: read-out: MIC
[4] = target: Tyrosine-protein kinase Lck (Homo sapiens) (UniProt P06239); experiment: Inhibition of p56 LCK activity at 0.6 mM; design: scale not given: the % may be the effect or the level left
Summary of the method: (§2)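 Nonradioactive ELISA-based tyrosine kinase assay. Samples in DMSO/H2O (1:1) were incubated with 1 U p56lck, 1 µM tyrosine kinase substrate II, 1 mM ATP and 10 mM MgCl2 at 30 °C for 60 to 80 min. Buffers: 20% dilution buffer (HEPES, pH 7.0) and 20% assay buffer (Tris, pH 7.5, with Na3VO4). Absorbance read at 415 nm as residual activity.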

[5] = Cytotoxicity against mouse peritoneal macrophages; format: cell-based, Macrophage; conditions: read-out: MIC
[6] = tested on: Plasmodium falciparum; experiment: Antiplasmodial activity against chloroquine, pyrimethamine-resistant Plasmodium falciparum K1; format: functional, organism-based
Summary of the method: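 In vitro assay against P. falciparum strain K1, a Thailand isolate resistant to chloroquine and pyrimethamine. Chloroquine and artemisinin were run as positive controls.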

[7] = target: Tyrosine-protein kinase Lck (Homo sapiens) (UniProt P06239); experiment: Inhibition of p56 LCK activity at 0.3 mM; design: scale not given: the % may be the effect or the level left; summary of the method: as §2
[8] = tested on: Plasmodium falciparum; experiment: Antiplasmodial activity against chloroquine-sensitive Plasmodium falciparum NF54; format: functional, organism-based
Summary of the method: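 In vitro assay against P. falciparum strain NF54, of unknown origin and susceptible to standard antimalarials. Chloroquine and artemisinin were run as positive controls.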

[9] = tested on: Hepatovirus A; experiment: Antiviral activity against HAV 7 in FRhK4 cells assessed as effect on cytopathogenic effect at 0.038 ug/mL after 21 days by immunofluorescence analysis; format: functional, organism-based
Summary of the method: (§3)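 FRhK-4 cells in 96-well plates were used. For line 5, cells were inoculated with 2 × 10^7 TCID50/ml HAVcytHB1.1. For line 4, cells were persistently infected with HAV/7. Morphology (cytopathogenicity) was checked microscopically over 21 days, and HAV antigen was detected by immunofluorescence after 21 days.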

[10] = target: Tyrosine-protein kinase Lck (Homo sapiens) (UniProt P06239); experiment: Inhibition of p56 LCK activity at 0.7 mM; design: scale not given: the % may be the effect or the level left; summary of the method: as §2
[11] = tested on: Hepatovirus A; experiment: Antiviral activity against HAV cytHB1.1 in FRhK4 cells assessed as effect on cytopathogenic effect at 0.038 ug/mL after 21 days by immunofluorescence analysis; format: functional, organism-based; summary of the method: as §3
[12] = target: Human immunodeficiency virus type 1 reverse transcriptase (Human immunodeficiency virus 1) (UniProt Q72547); experiment: Inhibition of HIV1 reverse transcriptase assessed as enzyme residual activity at 0.12 mM
Summary of the method: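 Nonradioactive ELISA-based reverse transcriptase assay. Reaction mixture held 1 ng recombinant HIV-1-RT. Samples were dissolved in 10% DMSO/lysis buffer. Read-out was residual enzyme activity.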

[13] = tested on: Trypanosoma brucei rhodesiense; experiment: Antitrypanosomal activity against Trypanosoma brucei subsp. rhodesiense; format: functional, organism-based
[14] = tested on: Microbotryum violaceum; experiment: Antifungal activity against Ustilago violacea at 50 ug by agar diffusion assay; format: functional; conditions: read-out: IZ; summary of the method: as §1
[15] = target: Tyrosine-protein kinase Lck (Homo sapiens) (UniProt P06239); experiment: Inhibition of p56 LCK activity at 0.5 mM; design: scale not given: the % may be the effect or the level left; summary of the method: as §2

Sequence of Tyrosine-protein kinase Lck (Homo sapiens) (P06239 2-509 limits assumed): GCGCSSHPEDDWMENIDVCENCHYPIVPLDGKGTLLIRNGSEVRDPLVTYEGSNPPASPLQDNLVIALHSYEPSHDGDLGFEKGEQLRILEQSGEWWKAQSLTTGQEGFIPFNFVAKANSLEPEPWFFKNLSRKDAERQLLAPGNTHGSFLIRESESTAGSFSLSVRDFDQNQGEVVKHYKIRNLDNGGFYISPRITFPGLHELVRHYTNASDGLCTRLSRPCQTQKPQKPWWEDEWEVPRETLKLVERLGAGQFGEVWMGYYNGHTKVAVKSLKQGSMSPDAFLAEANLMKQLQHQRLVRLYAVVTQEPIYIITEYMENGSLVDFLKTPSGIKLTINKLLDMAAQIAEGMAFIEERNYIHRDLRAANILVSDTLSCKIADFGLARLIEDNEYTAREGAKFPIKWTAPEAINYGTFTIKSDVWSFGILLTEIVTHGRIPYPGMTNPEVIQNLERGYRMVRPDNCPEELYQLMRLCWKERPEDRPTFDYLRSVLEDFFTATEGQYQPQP

Structure (SMILES) | zone of inhibition at 50 µg/disc [1] | zone of inhibition at 50 µg/disc [2] | MCC [3] | IC50 [6] | IC50 [8] | also measured
CC(=O)CC1(O)c2ccccc2-[n+]2ccc3c([nH]c4ccccc43)c21.[Cl-] (configuration not stated) [HOMOFASCAPLYSIN A] | 9 mm | 11 mm | 1.1 µg/mL | 0.014 µg/mL | 0.024 µg/mL | Activity [4]: 8%; MCC [5]: 30 µg/mL; Activity [7]: 44%
C[C@@H]1CC[C@H]2[C@@H](C)C(=O)O[C@@H]3O[C@@]4(C)CC[C@@H]1[C@]32OO4 [ARTEMISININ] | – | – | – | 0.001 µg/mL (≈ 3.54 nM) | 0.002 µg/mL (≈ 7.08 nM) | –
O=C1c2ccccc2-[n+]2ccc3c([nH]c4ccccc43)c21.[Cl-] [FASCAPLYSIN CHLORIDE] | 6 mm | 10 mm | 2.5 µg/mL | 0.05 µg/mL | 0.034 µg/mL | Activity [9]: Active; Activity [10]: 10%; Activity [11]: Active; Activity [12]: 10%; IC50 [13]: 630 nM
CC1=C(CC/C(C)=C/CC/C(C)=C/CCC2=CCOC2=O)C(C)(C)CCC1 | – | – | – | – | – | zone of inhibition at 50 µg/disc [14]: 2 mm
CC1=C(CC/C(C)=C/CC/C(C)=C/CCC2=CCOC2=O)C(C)(C)CCC1=O | – | – | – | – | – | Activity [15]: 45%
